Source: PubChem BioAssay (several laboratories)
Only some compounds are listed: those with a hit (about 4.6% of all), similar ones and a draw of the others.
DSG3 Ab inh: blocks pemphigus antibody binding to human desmoglein-3; DSG3-coupled beads, scFv-anti-DSG3-GFP binding, flow cytometry; stronger effect = lower value; binding (percent of control), % at 10 µM; hit rate 0.48% among 310,000;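 active = binding more than 3 SD below its plate's average and above zero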
Target sequence (P32926 whole entry, looked up): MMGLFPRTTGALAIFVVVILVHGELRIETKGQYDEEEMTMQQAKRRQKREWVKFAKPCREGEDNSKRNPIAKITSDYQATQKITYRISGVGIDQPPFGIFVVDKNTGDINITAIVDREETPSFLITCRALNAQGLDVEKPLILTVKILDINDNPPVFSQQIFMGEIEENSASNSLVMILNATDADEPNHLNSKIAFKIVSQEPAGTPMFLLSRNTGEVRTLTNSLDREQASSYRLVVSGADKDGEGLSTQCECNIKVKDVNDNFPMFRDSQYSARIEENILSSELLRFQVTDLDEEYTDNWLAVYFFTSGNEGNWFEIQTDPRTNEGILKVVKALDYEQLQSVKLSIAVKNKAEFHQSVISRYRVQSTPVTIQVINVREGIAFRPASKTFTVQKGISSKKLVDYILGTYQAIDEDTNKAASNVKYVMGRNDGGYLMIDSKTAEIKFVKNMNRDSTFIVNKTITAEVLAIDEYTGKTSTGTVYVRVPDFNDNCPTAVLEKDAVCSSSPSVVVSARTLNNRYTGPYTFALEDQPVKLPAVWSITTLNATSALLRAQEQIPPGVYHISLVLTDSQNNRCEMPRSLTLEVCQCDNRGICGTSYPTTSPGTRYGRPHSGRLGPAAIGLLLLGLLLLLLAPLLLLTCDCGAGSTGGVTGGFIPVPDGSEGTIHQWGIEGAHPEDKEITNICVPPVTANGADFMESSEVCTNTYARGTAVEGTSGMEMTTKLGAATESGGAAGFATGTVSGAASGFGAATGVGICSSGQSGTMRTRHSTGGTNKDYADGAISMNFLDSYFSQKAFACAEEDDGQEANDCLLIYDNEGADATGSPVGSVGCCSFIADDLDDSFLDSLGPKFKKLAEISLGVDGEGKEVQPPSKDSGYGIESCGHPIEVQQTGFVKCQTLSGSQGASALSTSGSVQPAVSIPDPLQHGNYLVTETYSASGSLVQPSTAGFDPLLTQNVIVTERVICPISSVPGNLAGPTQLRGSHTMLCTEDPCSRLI
PolyA inh: blocks polyadenylation in yeast reporter cells | S. cerevisiae SKY197-pL101 polyadenylation reporter, beta-gal luminescence; efflux-impaired pdr1/pdr3 knockout yeast; score 100 = 6 SD above DMSO | activity score, % at 12 µM | hit rate 0.02% among 300,000;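 active = lowest replicate activity score at least 50, where 100 means six control SD above control mean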;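 also: yeast exposed to compound for 9 h at 30 °C; higher score means more reporter readthrough which indicates perturbed polyadenylation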
NLRP3 yeast inh: inhibitors of NALP3 inflammasome in yeast; Yeast reconstituted NLRP3/ASC/caspase-1, beta-gal luminescence, 24 h; inhibition, % at 10 µM; hit rate 0.39% among 330,000; AID 2825;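 active = inhibition of 50% or more; inactive = inhibition below 50%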
Arr AP2 block: blocks beta-arrestin peptide binding to AP2 adaptin. FITC-arrestin peptide / GST-AP2 beads, flow cytometry; AP2 beta2 appendage carries R879A mutation. inhibition, % at 10 µM. hit rate 0.31% among 340,000. AID 504490;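 active = inhibition above a set limit, near 3 SD of compounds lacking own fluorescence, cut at about 54% in these data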
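Material – GST-tagged AP2 beta2-adaptin appendage (R879A) on 4 µm glutathione beads · Probe or stimulus – fluorescein-tagged arrestin peptide at 50 nM final · Timing – 12 min plus 1 h, RT · Detection – bead flow cytometry, FITC channel · Read-out basis – inhibition as reduced fluorescein signal on beads, percent · Medium – PBS plus Tween 20 (0.05%) and BSA (0.1%)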
ALR inh: inhibitors of human sulfhydryl oxidase ALR; P55789; hit rate 3.8% among 290,000; inhibition, % (concentration not given with the values); purified ALR, DTT oxidation, H2O2 HRP-luminol luminescence;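 active = mean replicate inhibition above about 79%, with every replicate also reaching it, limit read from the data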
NALP1 inh: blocks the NALP1 inflammasome reconstituted in yeast; AID 2071; S. cerevisiae NALP1/ASC/caspase-1 growth, X-gal OD620, 72 h; inhibition, % at 10 µM; hit rate 0.61% among 280,000; in the data active = inhibition mostly above about 24%, no sharp cut-off; inactive = mostly below about 32%
Of the large screens only hits and unclear results are named; the others gave an inactive call.

CCn1c(C)nnc1SCC(=O)Nc1ccc(N2CCOCC2)cc1	ALR inh 88 (no result: DSG3 Ab inh)
Cn1c(=O)c2c(ncn2CC(=O)OCC(=O)c2ccc(Br)cc2)n(C)c1=O	none (no result: PolyA inh, NLRP3 yeast inh, Arr AP2 block, ALR inh, NALP1 inh)
CCOC(=O)c1ccc(NC(=O)CSc2nc3c(c(=O)n2C)SC(C)C3)cc1 (stereo not given)	ALR inh 100
CCN1CCN(c2ccc(NC(=O)CC3OC(=O)c4ccccc43)cc2C)CC1 (stereo not given)	none (no result: PolyA inh, NLRP3 yeast inh, Arr AP2 block, ALR inh, NALP1 inh)
O=C(NCc1ccccc1)/C(=C\c1cccc([N+](=O)[O-])c1)NC(=O)c1ccco1	none (no result: PolyA inh, NLRP3 yeast inh, Arr AP2 block, ALR inh, NALP1 inh)
Cc1ccccc1CSCC(=O)N/N=C/c1cccs1	ALR inh 97.9
COc1ccc(-c2nc(C#N)c(NCc3ccc(C)cc3)o2)cc1OC	none
O=C(OCCc1ccccc1)c1cc(O)c(O)c(O)c1	ALR inh 99 (no result: NALP1 inh)
OCCN1CCN(CCCN2c3ccccc3Sc3ccc(Cl)cc32)CC1	ALR inh 98.5 (no result: DSG3 Ab inh)
COc1cc2oc(-c3ccc(O)cc3)cc(=O)c2c(O)c1OC	ALR inh 98.0
COc1cccc(N2C(=O)CC(Nc3ccc(N4CCOCC4)cc3)C2=O)c1 (stereo not given)	ALR inh 98.8
C=CCn1c(SCC(=O)c2ccc(O)c(O)c2)nnc1-c1cccc(OC)c1	ALR inh 99 (no result: PolyA inh, NALP1 inh)
O=C(NC(=S)NNC(=O)c1ccccc1[N+](=O)[O-])c1ccc(Br)cc1	ALR inh 99
CCSc1nc2c(c(-c3ccc(C)o3)c1C#N)CCCC2	ALR inh 82.7
COCCCNC(=O)CS(=O)Cc1nc(-c2cccc(OC)c2)oc1C (stereo not given)	ALR inh 99.2 (no result: DSG3 Ab inh)
Cc1cc(=O)oc2cc(OCC(=O)NCCc3nc4ccccc4[nH]3)ccc12	NALP1 inh 38
F[B-](F)(F)COc1ccccc1	none (no result: PolyA inh, NLRP3 yeast inh, ALR inh, NALP1 inh)
O=C(NCCC(=O)N1CCN(S(=O)(=O)c2ccccc2Cl)CC1)Nc1ccccc1	none (no result: PolyA inh, NALP1 inh)
CC(c1ccc(F)cc1)n1c(-c2cccs2)n[nH]c1=S (stereo not given)	ALR inh 93
CC(=O)c1cccc(N(C(=O)c2ccco2)C(C(=O)NC2CCCC2)c2cccs2)c1 (stereo not given)	none (no result: ALR inh)
CN(CCOc1ccccc1)C(=O)c1ccc(Cl)c(S(=O)(=O)N2CCCCC2)c1	none (no result: PolyA inh, NALP1 inh)
CCN(CC)S(=O)(=O)c1ccc(NC(=O)c2ccc(OCC3CCCO3)cc2)cc1 (stereo not given)	none (no result: DSG3 Ab inh, PolyA inh, NALP1 inh)
COc1ccc(N2CCN(C(CNC(=O)C(C)C)c3ccc4c(c3)OCO4)CC2)cc1 (stereo not given)	ALR inh 86
NS(=O)(=O)c1ccc(S(=O)(=O)NCCc2ccccc2)cc1	none
CCN(CC)CCNc1ncnc2c1[nH]c1ccc(OC)cc12	none (no result: DSG3 Ab inh, Arr AP2 block, NALP1 inh)
CCCCN(C(=O)C1CC(=O)N(c2ccc(CC)cc2)C1)c1c(N)n(CCC)c(=O)[nH]c1=O (stereo not given)	none (no result: PolyA inh, ALR inh, NALP1 inh)
COc1ccc(S(=O)(=O)N2CCC(C(=O)NCCC(=O)NCc3cccnc3)CC2)cc1	none (no result: PolyA inh, NLRP3 yeast inh, Arr AP2 block, ALR inh, NALP1 inh)
O=C(c1ccccc1)N1CCN(C(=O)c2ccc([N+](=O)[O-])cc2)CC1	none
COc1cccc(-c2cc(CC3(O)CCN(CCCc4ccccc4)CC3)on2)c1	none (no result: ALR inh)
Cc1oc(-c2ccc(Cl)cc2)nc1CS(=O)CC(=O)NC1CCCC1 (stereo not given)	ALR inh 99
CS(=O)(=O)N1CCC(Oc2cccc(C(=O)NCCCC3CCCC3)c2)CC1	Arr AP2 block 60.9
CCCCOc1ccc(CC(=O)NO)cc1	ALR inh 90.6
Cc1cccc(-c2nc(CS(=O)CC(=O)N3CCc4ccccc4C3)c(C)o2)c1 (stereo not given)	PolyA inh inconclusive (no result: ALR inh)
Cc1c(C(=O)NC2CCN(Cc3ccccc3)C2)oc2c(Cl)cccc12 (stereo not given)	NALP1 inh 39.3
CC(Oc1cccc(Cl)c1)C(=O)Nc1ccncc1 (stereo not given)	none
Cc1cc(=O)[nH]c2sc(C(=O)N3c4ccccc4CC3C)c(N)c12 (stereo not given)	ALR inh 98 (no result: PolyA inh, NALP1 inh)
Cn1nc(C(C)(C)C)cc1C(=O)NCc1ccc2c(c1)OCO2	none
CCOc1ccc(-n2c(=O)[nH]cc(C(=O)N3CCCc4ccccc43)c2=O)cc1	none
O=S(=O)(CCSc1nc2ccccc2s1)c1nc2ccccc2s1	none (no result: DSG3 Ab inh)
CN(CC(=O)N1CCOCC1)C(=O)CSc1nc2ccccc2s1	none
NS(=O)(=O)c1ccc(CNC(=S)Nc2cc(S(=O)(=O)N3CCOCC3)ccc2Cl)cc1	none (no result: PolyA inh, NLRP3 yeast inh, ALR inh, NALP1 inh)
CCOC(=O)CSc1nc2ccc(NC(C)=O)cc2s1	none
Cc1ccc(NC(=O)CSc2nc(N)cc(=O)[nH]2)cc1Cl	ALR inh 95
CCNC(=O)COc1ccc(/C=C2\COc3ccccc3C2=O)cc1OC	none
N#C/C(=N\Nc1ccc(F)cc1)C(=O)C1CC1	ALR inh 98 (no result: NALP1 inh)
CCCCn1c(N)c(N(CC(C)C)C(=O)C2CCN(S(=O)(=O)c3ccc(C)c(C)c3)CC2)c(=O)[nH]c1=O	none
CC(C)(C)NCC(O)c1cc(O)cc(O)c1 (stereo not given)	DSG3 Ab inh 45 (no result: NLRP3 yeast inh)
